The list is not random: actives were taken first. Their share in the collection is about 1.1%.
TbHK1 inh: Trypanosoma brucei hexokinase 1 inhibitors, primary screen, biochemical, G6PDH-coupled NADH absorbance, MLSCN library; hexokinase 1 [Trypanosoma brucei]; recombinant TbHK1, G6PDH-coupled NADH A340; inhibition, % at 10 µM; hit rate 0.11% among 220,000; AID 1430, 2008;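 active = inhibition of 50% or more in the single-dose primary screen; inactive = inhibition below 50%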
KLK5 inh: human KLK5 protease inhibitors, primary screen, biochemical, 1536-well | inhibition, % at 5 µM | hit rate 0.59% among 210,000 | recombinant hK5, fluorogenic AMC substrate cleavage | AID 873, 2007 | Kallikrein-5 (Homo sapiens), Q9Y337;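 active = inhibition of 40% or more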
FXIIa inh: human FXIIa protease inhibitors, primary screen, biochemical, 1536-well; Coagulation factor XII (Homo sapiens), P00748; purified FXIIa, Boc-QGR-AMC fluorogenic substrate, 2 h; inhibition, % at 5 µM; hit rate 0.3% among 220,000; AID 800, 2007; in the data active = inhibition above about 40%
Target sequence (P00748 20-372 limits assumed): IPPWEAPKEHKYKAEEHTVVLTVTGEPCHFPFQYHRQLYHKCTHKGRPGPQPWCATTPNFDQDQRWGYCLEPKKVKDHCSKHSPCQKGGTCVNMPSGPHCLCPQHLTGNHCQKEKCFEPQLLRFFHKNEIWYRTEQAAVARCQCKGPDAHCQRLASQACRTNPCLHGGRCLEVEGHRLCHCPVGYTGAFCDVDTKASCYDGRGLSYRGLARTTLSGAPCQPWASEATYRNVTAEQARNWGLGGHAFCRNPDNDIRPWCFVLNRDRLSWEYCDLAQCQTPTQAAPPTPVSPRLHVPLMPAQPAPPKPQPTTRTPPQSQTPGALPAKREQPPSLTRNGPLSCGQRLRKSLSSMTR
Target sequence (P00748 373-615 limits assumed): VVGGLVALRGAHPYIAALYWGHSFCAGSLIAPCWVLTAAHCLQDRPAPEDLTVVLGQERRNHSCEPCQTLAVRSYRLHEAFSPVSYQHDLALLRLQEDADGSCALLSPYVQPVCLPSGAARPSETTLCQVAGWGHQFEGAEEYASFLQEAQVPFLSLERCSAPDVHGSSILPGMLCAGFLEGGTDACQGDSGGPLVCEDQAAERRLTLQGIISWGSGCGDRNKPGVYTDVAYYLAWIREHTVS
FXIa inh 1536: human FXIa protease inhibitors, primary screen, biochemical, 1536-well; hit rate 0.14% among 220,000; Coagulation factor XI (Homo sapiens), P03951; purified FXIa, Boc-Glu-Ala-Arg-AMC fluorogenic substrate; inhibition, % at 5 µM;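 active = inhibition of at least 40%; inactive = inhibition below 40%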;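 note: fluorescence of freed AMC excited at 355 nm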
thrombin 1536: human alpha-thrombin inhibitors, primary screen, counter-screen for coagulation protease inhibitor project, biochemical, 1536-well, fluorogenic AMC substrate | Prothrombin (Homo sapiens), P00734 | Boc-VPR-AMC fluorogenic substrate cleavage | inhibition, % at 5 µM | hit rate 0.26% among 220,000;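 active = inhibition at or above 40%; inactive = inhibition below 40%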
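System – human alpha-thrombin protein · Reagent – Boc-VPR-AMC substrate, 15 µM final · Compound – 5 µM single dose in 0.2% DMSO · Schedule – reaction at room temperature · Technique – AMC fluorescence at 355 nm excitation and 460 nm emission · Read-out basis – % inhibition relative to enzyme controls and enzyme-free blanks · Control set – no-compound enzyme wells and no-enzyme blanks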
Each line names hits and unclear results; the compound was inactive in the other large screens.

Cn1cc(CNCc2ccccc2OCC(O)CN2CCc3ccccc3C2)cn1 (centres undefined)	none (no result: KLK5 inh)
O=C(CNC(=O)c1ccccc1)NCC(=O)OCC(=O)c1ccc(F)cc1	KLK5 inh 80
CCOc1cc(/C=C2/SC(=S)N(C)C2=O)ccc1Oc1ccc([N+](=O)[O-])cc1[N+](=O)[O-]	none
CN(/N=C/c1ccc2c(c1)OCO2)c1nc(N2CCOCC2)nc(N2CCOCC2)n1	FXIIa inh 100
COc1ccc2nc3ccccc3nc2c1N	FXIIa inh 44
CCC(=O)N/C(=N/c1nc(C)cc(C)n1)Nc1cccc(OC)c1	thrombin 1536 94
C=CC#CC1(O)CC(C)N(C)CC1C (centres undefined)	KLK5 inh 46
CCOc1ccc(NC(=S)NCCCc2ccccc2)cc1	none
CC(NC(=S)NCc1ccccc1)C12CC3CC(CC(C3)C1)C2 (centres undefined)	none
COc1ccc(C2C(C(C)=O)=C(O)C(=O)N2c2nc3ccccc3s2)cc1OC (centres undefined)	none
COc1ccc(C(C)(C)C)cc1NC(=O)c1ccoc1C	none
CC(N=Cc1cc([N+](=O)[O-])ccc1O)c1ccccc1 (centres undefined)	none
COc1ccc(CC(=O)N2CCC(c3ccccc3)C2)cc1 (centres undefined)	none
CC1(C)C(=O)Nc2ccccc2N1C(=O)COC(=O)c1cc([N+](=O)[O-])ccc1N	KLK5 inh 48.3
O=C(O)Cc1ccccc1C(=O)O	thrombin 1536 44
Cc1cc(C)c2nc(SCC(=O)NCCC3=CCCCC3)cc(C)c2c1	none
O=C1c2cccc3cccc(c23)C(=O)N1c1ccccn1	KLK5 inh 47.3
Cc1cc(F)ccc1S(=O)(=O)Nc1ncnc2sc3c(c12)CCC3	FXIa inh 1536 41
CCN(CC)S(=O)(=O)c1ccc(NS(=O)(=O)c2ccc(F)cc2)cc1	none
C=C(C)COc1ccc(-c2[nH]ncc2Oc2cccc(OC)c2)c(O)c1	KLK5 inh 62.7
Cc1cc(N2CCN(c3ccccc3)CC2)nc(-c2ccccc2)n1	KLK5 inh 65, thrombin 1536 83
COc1ccc(-c2cnnc(N/N=C/C(C)=C/c3ccccc3)n2)cc1	none
S=C(NCCN1CCOCC1)Nc1ccc(Cl)cc1	KLK5 inh 47
Cn1c(=O)[nH]c(=O)c2c1nc(N1CCCCCC1)n2CCOc1ccccc1	none
C=C(C)COc1ccc(-c2ncncc2Oc2ccc(OC)cc2)c(O)c1	KLK5 inh 43.3
CN(c1ccc(C(=O)NCc2ccccc2)cc1)S(C)(=O)=O	KLK5 inh 40
COc1ccc(CN(C(=O)c2ccc3c(c2)OCCO3)C(C(=O)NC2CCCCC2)c2ccc3ncccc3c2)cc1 (centres undefined)	KLK5 inh 150
COc1ccccc1-c1nnc(SCC(=O)Nc2ccc(S(N)(=O)=O)cc2)n1C	none
O=C(O)/C=C/C(=O)Nc1cccnc1	KLK5 inh 72
COC(=O)c1ccc(NC2CC(=O)N(c3ccccc3C)C2=O)cc1 (centres undefined)	thrombin 1536 45
Cc1ccc(NC2c3ncccc3C(=O)N2c2ccccc2C)cc1C (centres undefined)	KLK5 inh 47
CCOCCCNC(=O)C(NC(=O)Cc1cccs1)c1ccc(Cl)cc1 (centres undefined)	none
Cc1cccc(CN2CCN(Cc3nc4c(s3)CCCC4)CC2CCO)n1 (centres undefined)	none (no result: KLK5 inh)
O=C(NC1CCCC1)C1CCCN1S(=O)(=O)c1cccc2cccnc12 (centres undefined)	none
Cc1cc(Nc2ccc(C)c(C)c2)n2nc(C)nc2n1	FXIIa inh 42
Cc1cc(N2CCN(c3ccccc3)CC2)nc(N)n1	none
O=C(NCc1ccccc1)C1CCCN1S(=O)(=O)c1cccc2cccnc12 (centres undefined)	KLK5 inh 46
CCOc1ccc(N2C(=O)CC(NCCNc3ccc(C(=O)c4cccs4)cc3)C2=O)cc1 (centres undefined)	none
Cc1cc(OCC(=O)OCC(=O)Nc2cc(C(F)(F)F)ccc2N2CCOCC2)ccc1Cl	none
O=C(NCc1cccs1)C1CCC(CNS(=O)(=O)c2cccc3nsnc23)CC1 (centres undefined)	KLK5 inh 52
CCOC(=O)CNC(=O)CSc1nnc(-c2ccco2)n1Cc1ccco1	none
Cc1ccccc1/C=C1\SC(=S)N(/N=C/c2cc([N+](=O)[O-])ccc2O)C1=O	thrombin 1536 56
COc1cccc(C(=O)C2CN(c3ccccc3)CC2c2ccc(Cl)cc2)c1 (centres undefined)	none
O=C(NC(=S)Nc1ccc(S(=O)(=O)Nc2nccs2)cc1)c1ccccc1F	FXIIa inh 77.0
C(=C\c1ccccn1)/c1cccnc1	none
COc1c(Cl)cccc1-c1cn2ccc(C)cc2n1	none
O=C(c1cccs1)N1CCN=C1SCc1ccccc1F	none
C=CCNC(=O)CSc1nnc(-c2ccccn2)n1Cc1ccccc1	none
COCCNCC(=O)Nc1nc(C)cs1	FXIIa inh 101.9, FXIa inh 1536 46.3
CC1CCCCC1NC(=O)COC(=O)c1cc(=O)c2ccccc2o1 (centres undefined)	none
COc1ccc(N(CC(=O)Nc2cc([N+](=O)[O-])ccc2C)S(C)(=O)=O)cc1OC	none
COc1cc2c3c(c1)C1(C(=O)N3C(C)(C)C=C2C)C(C#N)=C(N)Oc2cc(O)ccc21 (centres undefined)	KLK5 inh 64
CCSc1nnc(NC(=O)Cc2cc(OC)c(OC)c(OC)c2)s1	none
CC1Cc2ccccc2N1C(=O)C1CCCCN1S(=O)(=O)c1ccccc1 (centres undefined)	KLK5 inh 41
Cc1cc(=O)[nH]c(SCC(=O)NCC2CCCO2)n1 (centres undefined)	thrombin 1536 42
Cc1cc(Cl)ccc1OCCCC(=O)NN	none
O=c1[nH]nc(SCc2nnc(-c3ccc([N+](=O)[O-])cc3)o2)n1C1CCCCC1	thrombin 1536 43.9
Cc1nsc(Nc2ccc([N+](=O)[O-])cc2)c1C#N	none
O=C(CSc1nc2nc[nH]c2c(=O)[nH]1)NC1CCCCC1	thrombin 1536 46
Cc1ccc(C(CC(=O)NCCCN(C)C)c2ccc(OC(C)C)cc2)cc1 (centres undefined)	FXIIa inh 63
O=C(C1CCCC1)N(c1ccccc1)C1C=CS(=O)(=O)C1 (centres undefined)	none
Cc1cccc(OCC(=O)N/N=C/c2ccccc2C(=O)O)c1	KLK5 inh 42, FXIa inh 1536 43
O=C(NNC(=S)NC(=O)c1ccccc1[N+](=O)[O-])c1ccccc1Cl	none
COc1cc2cccc(OC)c(=O)c2c(OC)c1OC	none
O=C(O)c1ccccc1S	none (no result: thrombin 1536)
CC(C)c1ccc(-c2noc(C3CCCN(C(=O)c4ccc(F)cc4F)C3)n2)cc1 (centres undefined)	thrombin 1536 61
Cc1ccc2c(c1)N(Cc1cccc(Cl)c1)C(=O)c1cccnc1O2	none
CCOc1ccc(N/C(=N/c2nc(C)cc(C)n2)NC(C)=O)cc1	none
Oc1ccc(Oc2ccc3c(C(F)(F)F)cc(C(F)(F)F)nc3n2)cc1	KLK5 inh 131.8
CC(=O)c1c(NCc2ccccc2)nc(=O)n(-c2ccccc2)c1C	KLK5 inh 70
COc1ccc(C2N(c3ccccc3)CCN2c2ccccc2)cc1O	FXIIa inh 46
CSc1nc2ccccc2n1CC(=O)Nc1ccccc1	none
